# Measured values taken from ChEMBL document CHEMBL1125368, “Thiophene systems. 14. Synthesis and antihypertensive activity of novel 7-(cyclic amido)-6-hydroxythieno[3,2-b]pyrans and related compounds as new potassium channel activators” (1992).
# Assays:
# Type in all cases: functional
# [1] = species: Oryctolagus cuniculus; test: The compound was tested for increase in [86Rb+] efflux in rabbit isolated mesenteric artery over basal rate at a concentration of 10 uM
# Outline: (§1)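 Vessel rings from freshly killed rabbits, held on steel wires in physiological buffer at 37 °C gassed with 95% O2/5% CO2. Rings loaded with 86Rb (4-5 μCi/mL) for 3-4 h, then moved in pairs through 4 mL buffer tubes every 10 min. Basal efflux taken over 30-40 min, followed by test compound in about five vials, then compound-free washout for 10-20 min. Efflux aliquots and overnight-digested tissue counted by liquid scintillation.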
# [2] = species: Oryctolagus cuniculus; test: The compound was tested for increase in [86Rb+] efflux in rabbit isolated mesenteric artery over basal rate at a concentration of 100 uM( Values in parentheses indicates 95%confidence limits); outline: as §1
# [3] = species: Rattus norvegicus; test: The compound was tested for 30% reduction in mean arterial blood pressure(MAP)
# Outline: (§2)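 Conscious SHR with an arterial catheter exteriorized at the nape, held in Bollman restraint cages after a 60-min postsurgical recovery. Only rats with MAP >150 mmHg were used. Single oral gavage dose in distilled water (range 0.003-20 mg/kg), pressure monitored continuously for 4 h by transducer. Maximal % change from predrug MAP over 240 min, N ≥ six rats. ED30 from regression over the linear part of the dose-response, with 95% confidence limits.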
# [4] = species: Oryctolagus cuniculus; test: The compound was tested for increase in [86Rb+] efflux in rabbit isolated mesenteric artery over basal rate at a concentration of 30 uM; outline: as §1
# [5] = species: Oryctolagus cuniculus; test: The compound was tested for increase in [86Rb+] efflux in rabbit isolated mesenteric artery over basal rate at a concentration of 3 uM; outline: as §1
# [6] = system: Rattus norvegicus; test: Maximal change in rat mean arterial blood pressure after 20 mg/kg p.o.; settings: route oral; outline: as §2
# [7] = species: Oryctolagus cuniculus; test: The compound was tested for increase in [86Rb+] efflux in rabbit isolated mesenteric artery over basal rate at a concentration of 100 uM; outline: as §1
# [8] = system: Rattus norvegicus; test: The compound was tested for antihypertensive activity measured as maximal change in mean arterial blood pressure(MAP), after oral administration of 20 mg/kg of the compound.; outline: as §2
# [9] = system: Rattus norvegicus; test: The compound was tested for antihypertensive activity measured as maximal change in mean arterial blood pressure(MAP), after oral administration of 1 mg/kg of the compound.; outline: as §2
# [10] = species: Oryctolagus cuniculus; test: The compound was tested for increase in [86Rb+] efflux in rabbit isolated mesenteric artery over basal rate at a concentration of 30 uM.; outline: as §1
# [11] = species: Oryctolagus cuniculus; test: The compound was tested for increase in [86Rb+] efflux in rabbit isolated mesenteric artery over basal rate at a concentration of 1 uM.; outline: as §1
# [12] = species: Oryctolagus cuniculus; test: The compound was tested for increase in [86Rb+] efflux in rabbit isolated mesenteric artery over basal rate at a concentration of 100 uM.; outline: as §1
# [13] = species: Oryctolagus cuniculus; test: The compound was tested for increase in [86Rb+] efflux in rabbit isolated mesenteric artery over basal rate at a concentration of 10 uM.; outline: as §1
# [14] = species: Oryctolagus cuniculus; test: The compound was tested for increase in [86Rb+] efflux in rabbit isolated mesenteric artery over basal rate at a concentration of 3 uM.; outline: as §1
# [15] = Rattus norvegicus, Arterial blood, read-out: ED30
smiles,measurement,setting,value
CC1(C)Oc2ccc(C#N)cc2[C@@H](N2CCCC2=O)[C@@H]1O [LEVCROMAKALIM],Increase,[1],46%
same,Increase,[2],104%
same,ED30,[3]; [15],0.19 mg/kg
same,Increase,[4],73%
same,Increase,[5],41%
CC1(C)C=C(N2CCCCC2)c2sc([N+](=O)[O-])cc2O1,Change,[6],-17%
CC1(C)Oc2cc([N+](=O)[O-])sc2[C@@H](N2CC(=O)NCC2=O)[C@@H]1O,Increase,[7],0%
same,Change,[8],-4%
CC1(C)Oc2cc([N+](=O)[O-])sc2[C@@H](N2Cc3ccccc3C2=O)[C@@H]1O,Change,[9],-58%
same,ED30,[3]; [15],0.22 mg/kg
same,Change,[6],-61%
CC1(C)Oc2cc([N+](=O)[O-])sc2[C@@H](N2CCCCC2=O)[C@@H]1O (relative stereo),Change,[8],-24%
CC1(C)Oc2cc(C(=O)c3ccccc3)sc2[C@@H](N2CCCC2=O)[C@@H]1O,Increase,[1],0%
same,Change,[9],-4%
same,Increase,[7],58%
same,Change,[6],-50%
same,Increase,[10],33%
CC(=O)c1cc2c(s1)[C@@H](N1CCCCC1=O)[C@H](O)C(C)(C)O2,Increase,[1],13%
same,Increase,[7],26%
same,ED30,[3]; [15],0.09 mg/kg
same,Increase,[4],38%
same,Change,[6],-67%
CC1(C)C=C(n2ccccc2=O)c2sc([N+](=O)[O-])cc2O1,Change,[6],-14%
CC1(C)Oc2cc(C(=O)O)sc2[C@@H](N2CCCCC2=O)[C@@H]1O,Change,[8],-9%
CC1(C)Oc2cc([N+](=O)[O-])sc2[C@@H](N2CCCCC2=O)[C@@H]1O (stereo in doubt; 40),Increase,[1],19%
same,Change,[9]; 1 mg/kg,-19%
same,Increase,[7],19%
same,ED30,[3],1.9 mg/kg
same,Increase,[11],2%
same,Increase,[10],11%
CC1(C)Oc2cc([N+](=O)[O-])sc2[C@@H](N2CCNC2=O)[C@@H]1O,Change,[8],-3%
CC1(C)Oc2cc([N+](=O)[O-])sc2[C@@H](N2CCCCCC2=O)[C@@H]1O,Change,[8],-34%
same,Increase,[4],25%
CC1(C)C=C(N2CCCCC2=O)c2sc([N+](=O)[O-])cc2O1,Change,[6],-5%
CC1(C)Oc2cc([N+](=O)[O-])sc2[C@@H](N2CCCCC2=O)[C@@H]1O (stereo in doubt; 41),Increase,[12],53%
same,Change,[9]; 1 mg/kg,-63%
same,Increase,[13],80%
same,ED30,[3],0.013 mg/kg
same,Increase,[11],26%
same,Increase,[5],66%
same,Increase,[10],91%
CC1(C)Oc2cc(C#N)sc2[C@@H](N2CCCCC2=O)[C@@H]1O,Increase,[7],0%
same,Change,[8],-66%
same,ED30,[3]; [15],0.03 mg/kg
same,Increase,[10],11%
CC1(C)Oc2ccsc2[C@@H](N2CCCCCC2=O)[C@@H]1O,Increase,[7],0%
same,Change,[8],-12%
CC1(C)Oc2ccsc2[C@@H](N2CCCCC2)[C@@H]1O,Increase,[7],0%
same,Change,[6],-6%
CC1(C)Oc2cc(C(N)=O)sc2[C@@H](N2CCCCC2=O)[C@@H]1O,Increase,[1],73%
same,Increase,[7],92%
same,ED30,[3]; [15],0.2 mg/kg
same,Change,[6],-68%
same,Increase,[10],75%
CC1(C)Oc2cc([N+](=O)[O-])sc2[C@@H](N2CCCCC2=O)[C@@H]1O (stereo in doubt; 32),Increase,[1],56%
same,Increase,[14],41%
same,ED30,[3],0.015 mg/kg
same,Increase,[4],60%
same,Change,[6],-65%
Cc1cc2c(s1)[C@@H](N1CCCC1=O)[C@H](O)C(C)(C)O2,Change,[6],-28%
CC1(C)C=C(n2ccccc2=O)c2cc(C#N)ccc2O1 [BIMAKALIM],ED30,[3]; [15],0.01 mg/kg
CC1(C)Oc2ccsc2[C@@H](N2CCCC2=O)[C@@H]1O,Increase,[1],0%
same,Increase,[7],25%
same,ED30,[3]; [15],5.03 mg/kg
same,Change,[6],-55%
same,Increase,[10],8%
CC1(C)Oc2cc(Br)sc2[C@@H](N2CCCC2=O)[C@@H]1O,Increase,[1],65%
same,Change,[9],-3%
same,Increase,[7],90%
same,Increase,[4],64%
same,Change,[6],-43%
CC1(C)Oc2ccsc2[C@@H](N2CCCCC2=O)[C@@H]1O,Increase,[1],7%
same,Increase,[7],40%
same,Change,[6],-53%
same,Increase,[10],26%
CC1(C)Oc2ccsc2[C@@H](N2CCCC2)[C@@H]1O,Increase,[7],0%
same,Change,[6],-14%
CC1(C)Oc2cc(C(=O)OCc3ccccc3)sc2[C@@H](N2CCCC2=O)[C@@H]1O,Change,[6],-14%
CC1(C)Oc2cc(C(=O)C(F)(F)F)sc2[C@@H](N2CCCC2=O)[C@@H]1O,Change,[9],-55%
same,Change,[6],-68%
CNC(=O)c1cc2c(s1)[C@@H](N1CCCCC1=O)[C@H](O)C(C)(C)O2.O,Increase,[12],25%
same,Change,[8],-29%
CC1(C)Oc2cc(Br)sc2[C@@H](N2CCCCC2=O)[C@@H]1O,Increase,[4],42%
same,Change,[6],-64%
CC1(C)Oc2cc([N+](=O)[O-])sc2[C@@H](N2CCCC2=O)[C@@H]1O,Increase,[7],114%
same,Increase,[13],67%
same,ED30,[3]; [15],0.19 mg/kg
same,Increase,[11],48%
same,Change,[6],-60%
same,Increase,[10],110%
CC1(C)Oc2cc(C#N)sc2[C@@H](N2CCCC2=O)[C@@H]1O,ED30,[3]; [15],0.07 mg/kg
same,Change,[6],-67%
CC1(C)Oc2cc([N+](=O)[O-])sc2[C@@H](N2CCCNC2=O)[C@@H]1O,Change,[8],-7%
CN(C)C(=O)c1cc2c(s1)[C@@H](N1CCCCC1=O)[C@H](O)C(C)(C)O2,Change,[9],-7%
same,Increase,[7],32%
same,Change,[8],-63%
COC(=O)c1cc2c(s1)[C@@H](N1CCCC1=O)[C@H](O)C(C)(C)O2,Change,[6],-31%
CC1(C)Oc2cc([N+](=O)[O-])sc2[C@@H](n2ccccc2=O)[C@@H]1O,Change,[9],-10%
same,Change,[8],-57%
same,Increase,[4],0%
CC(=O)c1cc2c(s1)[C@@H](N1CCCC1=O)[C@H](O)C(C)(C)O2,Increase,[1],37%
same,Increase,[7],57%
same,ED30,[3]; [15],0.2 mg/kg
same,Increase,[4],40%
same,Change,[6],-62%
COC(=O)c1cc2c(s1)[C@@H](N1CCCCC1=O)[C@H](O)C(C)(C)O2,Increase,[7],63%
same,Change,[6],-37%
same,Increase,[10],51%
